# CHOP UPR activ: apoptotic UPR (CHOP) activation; activation, % at 10 µM; hit rate 0.34% among 330,000; AID 449763; CHO-CHOP luciferase reporter, luminescence; percent of tunicamycin response over DMSO baseline;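 active means at 10 µM dose, activation of 40% or more, normalized to positive control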;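 further: 100% = tunicamycin at 10 µg/mL and 0% = DMSO alone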
#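 Material: CHO-CHOP cells, stable luciferase reporter of PERK-eIF2a-CHOP signalling; quantity: 500 reporter cells seeded per well; buffer or medium: F12 medium containing 10% fetal bovine serum; compound: one dose, 10 µM in 0.5% DMSO; incubation: 6 h compound treatment, 37 °C; measured by: Steady-Glo luciferase luminescence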
# XBP1 UPR activ: activators of adaptive arm of unfolded protein response (XBP1); CHO-XBP1 luciferase reporter, IRE1-XBP1 UPR activation, luminescence; percent of tunicamycin response, DMSO as zero; activation, % at 20 µM; hit rate 0.33% among 330,000; AID 463104;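 active means versus positive control, 20 µM dose yields 30% or more activation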;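 further: 100% = tunicamycin at 10 µg/mL and 0% = DMSO only wells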
#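 Test system: CHO-XBP1 luciferase reporter cells | Buffer or medium: Serum-containing F12 medium, 10% FBS | Schedule: 6 h compound exposure at 37 °C, 5% CO2 | Detection: Steady-Glo luciferase glow luminescence, 10 min after reagent addition | Read-out basis: Activation, % of tunicamycin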
# Bfl-1 A1 inh: inhibitors of the anti-apoptotic protein A1, read as caspase activation | MEF A1-2A-BIM cells, Caspase-Glo 3/7 luminescence, 3 h; percent of clofoctol response, vehicle zero | caspase activation, % (no concentration beside the values) | hit rate 0.066% among 330,000 | AID 2462;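 active means over half of replicate activation scores above 10%, or exactly half above 10 with the replicate mean above 10; inconclusive means replicate mean below 10 yet half the replicates above 10; inactive means over half of replicates below 10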
# CHOP inh: CHOP inhibition in unfolded protein response | hit rate 3.8% among 220,000 | CHO-K1 CHOP-promoter luciferase, tunicamycin-induced, 15-18 h | inhibition, % at 10 µM | AID 2732;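 active means compounds that reduced the stress-induced luciferase reporter signal by more than about 70% of percent inhibition, limit read from the data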;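 further: 0% = tunicamycin plus vehicle and 100% = wells without tunicamycin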
# Numbers without * were called inactive; ? = inconclusive; nt = no result shown. The entries come from a sample that favours hits as a whole.
SMILES,CHOP UPR activ,XBP1 UPR activ,Bfl-1 A1 inh,CHOP inh
CCOC(=O)c1ccc2nc(Nc3nc4ccc(F)cc4s3)sc2c1,-9,-9,0,90*
C=CCn1c(NCCc2ccccc2)nc2c1c(=O)n(C)c(=O)n2C,2,6,1,43
O=C(COC(=O)c1c2c(nc3ccccc13)/C(=C\c1cccs1)CCC2)Nc1ccccc1,2,4,0,21
COC(=O)c1c(NC(NC(=O)C(C)(C)C)C(Cl)(Cl)Cl)sc2c1CCC2 (stereo not drawn),-3,-3,0,78*
O=C(NC1CCCC1)C(c1cccnc1)N(C(=O)c1csnn1)c1ccccc1Cl (stereo not drawn),-1,-2,0,nt
CN(C)c1nc(N)nc(CSc2nc3cc(Cl)ccc3o2)n1,7,8,1,77*
CCC1C/C(=C/c2ccco2)C(=O)/C(=C/c2ccco2)C1 (stereo not drawn),nt,nt,0,86*
COCCNC(=O)c1c(N)n(CCC2=CCCCC2)c2nc3ccccc3nc12,0,-1,0,78*
O=C(CNCCC1=CCCCC1)Nc1ccccc1N1CCCCC1,1,1,1,92*
CCC(NC(=O)C1C2C=CC(C2)C1C(=O)O)c1ccc(C)cc1 (stereo not drawn),3,-4,1,nt
Cc1csc(NC(=O)CSc2nc(=O)n(CCN(C)C)c3c2CCCC3)n1,2,-1,0,nt
Cc1ccc(NCCC(=O)c2cccs2)cc1Cl,4,1,-1,80*
COc1ccc(NC(=O)CSc2nc(N)cc(N)n2)cc1S(=O)(=O)N1CCCCC1,0,-1,-1,nt
C=CCn1c(C2CC2)n[nH]c1=S,-1,1,0,12
CN(C)C1(CN=Cc2cc(Cl)cc([N+](=O)[O-])c2O)CCCCC1,0,4,-1,nt
O=C(Nc1ccc(S(=O)(=O)N2CCCC2)cc1)c1ccc(CN2CCc3ccccc3C2)cc1,6,-1,0,70*
O=S(=O)(N1CCCCC1)N1CCN(CC(O)COc2ccc3cc(Br)ccc3c2)CC1 (stereo not drawn),0,0,1,87*
Cc1ccc(NS(=O)(=O)c2ccc3c(c2)CCN3C(=O)CCC(=O)O)cc1Cl,1,-1,1,nt
Cc1ccccc1-c1nnc(SCC(=O)NC2CCCC2)n1C,1,0,1,nt
Cc1[nH]c2c(ccc3ccccc32)c1C1C(CCN)C1(C)C (stereo not drawn),1,7,0,92*
O=C(CSc1cc(Cl)ccc1Cl)Nc1ccc(N2CCOCC2)cc1,0,-2,1,nt
O=C(/C=C/c1ccccc1)c1cc(Br)ccc(=O)c1O,0,1,-1,-16
Cc1cc(C(=O)COC(=O)c2ccc[nH]c2=O)c(C)n1-c1ccccc1,-3,-8,-1,70*
COc1cccc(/C=C2\CCCCC2=O)c1,-2,0,-2,nt
CSCCC(NC(=O)c1ccccc1)C(=O)OCC(=O)Nc1ccc(C)c(Cl)c1 (stereo not drawn),-1,-1,-1,82*
SMILES,CHOP UPR activ,XBP1 UPR activ,Bfl-1 A1 inh,CHOP inh
CCN1/C(=C/C=C/c2oc3ccc4ccccc4c3[n+]2CC)Oc2ccc3ccccc3c21,13,-2,-1,70*
O=C(/C=C/c1cccc(Cl)c1)c1ccc([N+](=O)[O-])o1,6,-8,3,nt
O=c1oc(Nc2cccc(F)c2)nc2ccccc12,1,0,-8,48
Cc1ccc(C2=NN(C(=O)CCC(=O)O)C(c3cn(-c4ccccc4)nc3-c3ccc(C)cc3)C2)cc1 (stereo not drawn),1,1,1,95*
Cc1ccc(CNC(=O)CO/N=C/c2ccc(C(C)(C)C)cc2)cc1,-1,-3,-1,95*
O=C(Nc1ccc(C(F)(F)F)cc1)c1cnc(N2CCN(c3ccccn3)CC2)c2ccccc12,4,0,0,81*
CC(C)c1ccc(S(=O)(=O)Nc2ccc(SC(F)F)cc2)cc1,0,0,1,101*
CSc1ccc(Cl)c(C(=O)N(C)CC(=O)Nc2ccc(N3CCOCC3)cc2)c1,0,-2,0,nt
O=S1(=O)[C@H]2C[C@H](CO)O[C@@]2(CO)CN1Cc1ccc(-c2cccc(Cl)c2)cc1,2,-1,nt,nt
Cc1ccc(NC(=O)c2nnn(CC(=O)Nc3ccc4c(c3)OCO4)c2N)cc1C,2,1,1,nt
CCOC(=O)[C@@H]1[C@H]2COc3ccccc3[C@H]2N2C(=O)N(c3cccc(Cl)c3)C(=O)[C@]12C,0,0,-1,nt
COc1ccc(/C(O)=C/c2nc3ccc(C(=O)NCCc4cccc(C)c4)cc3[nH]c2=O)cc1OC,0,-5,0,73*
O=C1c2cccc3cccc(c23)C(=O)N1/N=C/c1ccc(O)cc1O,0,2,1,70*
Cc1csc(NC(=O)CSc2nnc(NC(=O)COc3ccc(Cl)cc3)s2)n1,8,0,0,93*
CC(=O)C1=C(c2ccccc2)NC(=O)NC1c1ccccc1OCC(=O)Nc1ccccc1 (stereo not drawn),-1,-1,0,72*
CC(C)(C)c1ccc(C(=O)CSc2nc3ccccc3c(=O)[nH]2)cc1,-1,0,2,75*
COc1ccc(N2CCN(c3cc(C)c4ccc(O)cc4n3)CC2)cc1,4,5,-1,-7
O=C(O)/C(=C\c1ccc2ccccc2c1)c1cccc2ccccc12,-1,4,0,nt
O=c1ccc2cc(S(=O)(=O)N3CCN(c4cc(Cl)ccc4Cl)CC3)ccc2o1,1,-2,0,70*
Cc1ccc(-n2nnnc2-c2ccccc2)cc1,3,2,0,1
Cc1cccnc1NC(=O)COc1ccc2oc3c(c2c1)CCCC3,3,1,2,36
Cc1cc(Br)cc(C)c1NC(=S)NC(=O)CC(C)C,2,2,1,92*
Cc1cccc(NC(=O)c2ccccc2NC(=O)C2CCCCC2)c1C,-2,-4,0,78*
Cc1ccsc1/C=N/NC(=O)CSCc1ccc(Cl)cc1,-3,-5,1,92*
CCCCCC1CCC(C(=O)N2CCOCC2)CC1 (stereo not drawn),2,-3,-1,nt
SMILES,CHOP UPR activ,XBP1 UPR activ,Bfl-1 A1 inh,CHOP inh
CCS(=O)(=O)c1ccc(O)c(NC(=O)c2ccc(S(=O)(=O)N3CCCCCC3)cc2)c1,1,-2,-1,nt
CC1CCC2C(C1)c1sc(=O)[nH]c1SC2(C)C (stereo not drawn),1,0,-1,83*
Cc1cccc(N2CCN(C(=O)NC3CCCCC3)CC2)c1C,4,0,1,nt
CC(OC(=O)C1CCN(S(=O)(=O)c2ccc(F)cc2)CC1)C(=O)NC1CCCCC1C (stereo not drawn),-2,-2,-1,nt
NC(=O)c1cc([N+](=O)[O-])ccc1NCc1ccc(N)cc1,-8,-6,2,nt
CCN(CC(=O)NCc1cccs1)C(=O)COc1ccc(C(C)=O)cc1,-3,1,1,nt
Cn1nnnc1N=N/C(=N/Nc1ccccc1)c1ccccc1,6,5,0,70*
O=C(NC(=S)NCc1ccco1)c1ccccc1[N+](=O)[O-],3,5,1,nt

# High-throughput results: PubChem BioAssay, several laboratories
